Measurements taken from ChEMBL document CHEMBL5500326, “Does size matter? - Comparing pyranoses with septanoses as ligands of the bacterial lectin FimH” (Eur J Med Chem, 2024).

Legend:
[1] = (§1) Displacement of fluorescent tracer 3'-chloro-N-(2-(3-(3',6'-dihydroxy-3-oxo-3H-spiro[isobenzofuran-1,9'-xanthen]-5-yl)thioureido)ethyl)-4'-(alpha-D-mannopyranosyloxy)biphenyl-4-carboxamide from Escherichia coli F18 FimH lectin domain expressed in Escherichia coli HM125 assessed as dissociation constant incubated for 24 hrs by competitive binding based fluorescence polarization assay
Outline: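 Competitive FP: 50 nM FimH lectin domain and 50 nM mannoside-fluorescein tracer; ligand serially diluted from 500 μM final in 20 mM HEPES pH 7.4, 150 mM NaCl, 50 μg/mL BSA, 5% DMSO (10% for poorly soluble ligands). Read after 24 h equilibration, Ex 485/Em 535 nm. KD from analytical competitive binding model fit.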

[2] = biological target: Type 1 fimbrin D-mannose specific adhesin (Escherichia coli K-12, UniProt P08191); experiment: as §1, with “F18 full-length” for “F18”, “FimH” for “FimH lectin domain”
Outline: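 Competitive FP with full-length FimH at 300 nM and tracer at 500 nM; ligand serially diluted from 5 mM final, or 50 μM for some mannosides, in 20 mM HEPES pH 7.4, 150 mM NaCl, 50 μg/mL BSA, 5% DMSO (10% for poorly soluble ligands, top 500 μM). Read after 24 h, Ex 485/Em 535 nm. KD from competitive binding model fit.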

Escherichia coli = experiment: Ratio of kd for displacement of fluorescent tracer 3'-chloro-N-(2-(3-(3',6'-dihydroxy-3-oxo-3H-spiro[isobenzofuran-1,9'-xanthen]-5-yl)thioureido)ethyl)-4'-(alpha-D-mannopyranosyloxy)biphenyl-4-carboxamide from Escherichia coli F18 full-length FimH expressed in Escherichia coli HM125 to kd for displacement of fluorescent tracer 3'-chloro-N-(2-(3-(3',6'-dihydroxy-3-oxo-3H-spiro[isobenzofuran-1,9'-xanthen]-5-yl)thioureido)ethyl)-4'-(alpha-D-mannopyranosyloxy)biphenyl-4-carboxamide from Escherichia coli F18 FimH lectin domain expressed in Escherichia coli HM125
Outline: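 Ratio of FP-derived KD for full-length FimH (300 nM protein, 500 nM tracer, ligand from 5 mM) over KD for lectin domain (50 nM each, ligand from 500 μM). Both in HEPES/NaCl/BSA buffer pH 7.4 with DMSO, 24 h equilibration, Ex 485/Em 535 nm, competitive binding model fit.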

[3] = Binding affinity to Escherichia coli F18 FimH lectin domain expressed in Escherichia coli HM125 assessed as dissociation constant by isothermal titration calorimetry
Outline: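 ITC at 25 °C; protein dialyzed against 20 mM HEPES, 150 mM NaCl, pH 7.4, ligand dissolved in dialysate, 5% or 10% DMSO. Baselines corrected and peaks integrated, then global nonlinear regression fitting with confidence intervals.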

Type 1 fimbrin D-mannose specific adhesin, sequence (P08191 whole entry, the tested form may be a part): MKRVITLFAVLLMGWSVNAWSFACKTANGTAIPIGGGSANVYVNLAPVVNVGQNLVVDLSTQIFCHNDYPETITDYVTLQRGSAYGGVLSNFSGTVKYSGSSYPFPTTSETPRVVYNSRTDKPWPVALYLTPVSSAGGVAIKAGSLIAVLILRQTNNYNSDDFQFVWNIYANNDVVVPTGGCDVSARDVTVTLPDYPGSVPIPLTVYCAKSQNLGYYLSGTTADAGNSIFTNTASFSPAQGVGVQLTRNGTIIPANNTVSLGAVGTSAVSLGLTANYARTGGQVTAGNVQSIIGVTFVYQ

CCCCCCCO[C@H]1CO[C@H](CO)[C@@H](O)[C@H](O)[C@@H]1O
Kd ([1]; read-out: Kd): 1.94 µM
Kd ([2]; read-out: Kd): 31.8 µM
Ratio (Escherichia coli): 16.4

N#Cc1ccc(-c2ccc(CO[C@H]3CO[C@H](CO)[C@@H](O)[C@H](O)[C@@H]3O)cc2)cc1
Kd ([1]; read-out: Kd): 1.44 µM
Kd ([2]; read-out: Kd): 63.1 µM
Ratio (Escherichia coli): 43.8

N#Cc1ccc(-c2ccc(O[C@H]3O[C@H](CO)[C@@H](O)[C@H](O)[C@@H]3O)cc2)cc1
Kd ([2]; read-out: Kd): 0.208 µM

N#Cc1cccc(-c2ccc(CO[C@H]3CO[C@H](CO)[C@@H](O)[C@H](O)[C@@H]3O)c(Cl)c2)c1
Kd ([1]; read-out: Kd): 1.44 µM
Kd ([2]; read-out: Kd): 35.5 µM
Ratio (Escherichia coli): 24.7

NC(=O)c1ccc(-c2ccc(O[C@H]3O[C@H](CO)[C@@H](O)[C@H](O)[C@@H]3O)c(Cl)c2)cc1
Kd ([1]; read-out: Kd): 0.0003 µM
Kd ([2]; read-out: Kd): 0.086 µM

N#Cc1ccc(-c2ccc(CO[C@H]3CO[C@H](CO)[C@@H](O)[C@H](O)[C@@H]3O)c(Cl)c2)cc1
Kd ([1]; read-out: Kd): 1.3 µM
Kd ([2]; read-out: Kd): 37.8 µM
Ratio (Escherichia coli): 29.1

NC(=O)c1ccc(-c2ccc(CO[C@H]3CO[C@H](CO)[C@@H](O)[C@H](O)[C@@H]3O)c(Cl)c2)cc1
Kd ([1]; read-out: Kd): 1.58 µM
Kd ([2]; read-out: Kd): 59.4 µM
Ratio (Escherichia coli): 37.6

CCCCCCCO[C@H]1O[C@H](CO)[C@@H](O)[C@H](O)[C@@H]1O
Kd ([1]; read-out: Kd): 0.0283 µM
Kd ([2]; read-out: Kd): 3.6 µM

NC(=O)c1ccc(-c2ccc(CO[C@H]3CO[C@H](CO)[C@@H](O)[C@H](O)[C@@H]3O)cc2)cc1
Kd ([1]; read-out: Kd): 2.72 µM
Kd ([2]; read-out: Kd): 116 µM
Ratio (Escherichia coli): 42.7

NC(=O)c1ccc(-c2ccc(O[C@H]3O[C@H](CO)[C@@H](O)[C@H](O)[C@@H]3O)cc2)cc1
Kd ([2]; read-out: Kd): 0.24 µM

N#Cc1ccc(-c2ccc(O[C@H]3CO[C@H](CO)[C@@H](O)[C@H](O)[C@@H]3O)cc2)cc1
Kd ([1]; read-out: Kd): 0.26 µM
Kd ([2]; read-out: Kd): 42.3 µM
Kd [3]: 0.838 µM

OC[C@H]1OC[C@H](OCc2ccccc2)[C@@H](O)[C@@H](O)[C@@H]1O
Kd ([1]; read-out: Kd): 80.1 µM
Kd ([2]; read-out: Kd): 417 µM
Ratio (Escherichia coli): 5.2

OC[C@H]1OC[C@H](OCc2ccc(-c3ccccc3)cc2)[C@@H](O)[C@@H](O)[C@@H]1O
Kd ([1]; read-out: Kd): 5.67 µM
Kd ([2]; read-out: Kd): 110 µM
Ratio (Escherichia coli): 19.3

N#Cc1ccc(-c2ccc(O[C@H]3CO[C@H](CO)[C@@H](O)[C@H](O)[C@@H]3O)c(Cl)c2)cc1
Kd ([1]; read-out: Kd): 0.1 µM
Kd ([2]; read-out: Kd): 6.99 µM

OC[C@H]1O[C@H](Oc2ccc(-c3ccccc3)cc2)[C@@H](O)[C@@H](O)[C@@H]1O
Kd ([1]; read-out: Kd): 0.0151 µM

N#Cc1ccc(-c2ccc(O[C@H]3O[C@H](CO)[C@@H](O)[C@H](O)[C@@H]3O)c(Cl)c2)cc1
Kd ([1]; read-out: Kd): 0.0005 µM
Kd ([2]; read-out: Kd): 0.084 µM

OC[C@H]1O[C@H](Oc2ccc(-c3ccccc3)cc2Cl)[C@@H](O)[C@@H](O)[C@@H]1O
Kd ([1]; read-out: Kd): 0.0028 µM
Kd ([2]; read-out: Kd): 0.458 µM

NC(=O)c1ccc(-c2ccc(O[C@H]3CO[C@H](CO)[C@@H](O)[C@H](O)[C@@H]3O)c(Cl)c2)cc1
Kd ([1]; read-out: Kd): 0.12 µM
Kd ([2]; read-out: Kd): 7.34 µM

CCCCCCCO[C@@H]1C[C@@H](O)[C@@H](O)[C@H](O)[C@@H](CO)O1
Kd [1]: Not Active
Kd [2]: Not Active

OC[C@H]1OC[C@H](Oc2ccc(-c3ccccc3)cc2Cl)[C@@H](O)[C@@H](O)[C@@H]1O
Kd ([1]; read-out: Kd): 0.06 µM
Kd ([2]; read-out: Kd): 6.11 µM

OC[C@H]1OC[C@H](OCCCc2ccccc2)[C@@H](O)[C@@H](O)[C@@H]1O
Kd ([1]; read-out: Kd): 7.05 µM
Kd ([2]; read-out: Kd): 125 µM
Ratio (Escherichia coli): 17.8
